According to paper PMC5860981 (Journal of immunology (Baltimore, Md. : 1950), 2018):

Key:
Type in all cases: cell-based, human
[1] = system: pDCs; experiment: pDC stimulation with NETs
[2] = system: neutrophils; experiment: PMA-induced NET formation in neutrophils; conditions: 100 μM, neutrophils stimulated with 25 nM PMA 3 h
[3] = system: NETs; experiment: Detection of LL-37 in NETs by immunofluorescence microscopy; conditions: 100 μM, PMA-induced NETs, antibody specific for native LL-37
Outline: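 Human neutrophils, hypotonically lysed to remove RBCs, seeded at 1 × 10^5 cells on 1% BSA-treated coverslips, 30 min at 37 °C, 5% CO2. Where indicated, 100 μM PAD inhibitor. NETs induced with 25 nM PMA, 3 h. Fixed in 3.7% paraformaldehyde; mouse anti-LL-37 (1:50, 1 h RT), Alexa-Fluor-647 anti-mouse (1:1000, 45 min), Hoechst 1 μg/mL; imaged at 20×.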

## NC(=O)[C@H](CCCN=C(N)CCl)NC(=O)c1ccccc1 [Cl-A, Cl-amidine]
[1]; 100 μM inhibitor, ELISA
  IL-6 in conditioned medium from pDCs treated with NETs generated in the presence of inhibitor: substantial amount of IL-6
[1]; NETs from neutrophils given 100 μM inhibitor before PMA, real-time PCR
  MxA expression in pDCs exposed to NETs pre-treated with inhibitor: upregulated markedly
[2]
  NET formation and levels of citrullination: reduced both the levels of citrullination (Figure S3) and NET formation
[3]
  LL-37 fluorescence spots relative to amount of NETs, versus no inhibitor: 3 times
